One block for each molecule: values may come before it. Square brackets hold non-standard residues; d marks the D form. Peptide text beside a SMILES is read from it. Lys(Me3) = C[N+](C)(C)CCCC[C@H](N)C(=O)O
Experiments:
PHF1 Tudor (WT) = PHF1 Tudor (WT) (Homo sapiens, UniProt O43189); experiment: NMR 1H,15N HSQC titration of wild type PHF1 Tudor with histone peptides; type: binding; conditions: for NMR chemical shift / resonance perturbations in PHF1 Tudor: titration of unlabeled peptide into 15N-labeled wild type Tudor
GST-fusion PHF1 Tudor = experiment: Pull-down of GST-fusion PHF1 Tudor with biotinylated histone peptides; type: binding, human; conditions: biotinylated peptides (H3K4, H3K9, unmodified H3: residues 1–21; H3K27, H3K36: residues 21–44), 50 mM Tris pH 7.5, 150 mM NaCl, 0.05% Nonidet P-40; anti-GST western
How it was run: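 GST-tagged human PHF1 Tudor (residues 14–87) expressed in E. coli BL21(DE3) pLysS with 0.5 mM IPTG induction, purified on glutathione beads, eluted with 0.05 M reduced glutathione, then size exclusion. The protein was incubated with C-terminally biotinylated peptides (me1/me2/me3 forms) plus streptavidin beads. Beads were washed five times in binding buffer, and bound protein was detected with HRP-conjugated anti-GST monoclonal.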

PHF1 Tudor Y47A = PHF1 Tudor Y47A (Homo sapiens, UniProt O43189, Y47A); experiment: NMR 1H,15N HSQC titration of PHF1 Tudor Y47A mutant; type: binding; conditions: structure of the protein remained intact
How it was run: (§1)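 Uniformly 15N-labeled mutant PHF1 Tudor (residues 14–87) was GST-purified from E. coli BL21(DE3) pLysS grown in 15NH4Cl M9 (0.5 mM IPTG), tag-cleaved and size-exclusion purified. 1H,15N HSQC spectra were recorded at 600 MHz (cryoprobe) with increasing concentrations of 12-mer histone tail peptides. Kd came from nonlinear least-squares fitting of normalized chemical shift changes versus peptide and protein concentration.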

PHF1 Tudor W41A = PHF1 Tudor W41A (Homo sapiens, UniProt O43189, W41A); experiment: NMR 1H,15N HSQC titration of PHF1 Tudor W41A mutant; type: binding; conditions: structure of the protein remained intact
How it was run: as §1

XRCC1 = XRCC1 accumulation at single stranded breaks upon PARP1 inhibitor treatment; type: cell-based; conditions: low doses of radiation
[1] = test system: poly (ADP-ribose) PAR polymer; experiment: Poly; type: cell-based; conditions: Western analysis
HEK293T cells = type: cell-based; conditions: HA-tagged PHF1, 48 hours after transfection, compared with empty vector
How it was run: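 HEK293T cells were grown in DMEM with 10% FBS and penicillin/streptomycin. They were transiently transfected using polyethylenimine with full-length human PHF1 (C-terminal HA tag, pIRES2-EGFP; wild type, W41A or Y47A) or empty plasmid as negative control. Whole-cell lysates were collected 48 h post-transfection for Western blot with rabbit antibodies to HA, histone H3, H3K27me3 and H3K36me3.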

[2] = test system: MYT1 promoter, HEK293T cells; experiment: ChIP at the MYT1 promoter in HEK293T cells; type: cell-based; conditions: upon overexpression of PHF1; normalized to H3
How it was run: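 HEK293T cells were transiently transfected with empty vector, wild-type HA-PHF1 or W41A/Y47A mutants, then fixed 48 h later (1×10^7 cells, 1% formaldehyde, 14 min, room temperature). Chromatin was sonicated to ~500 bp and immunoprecipitated with 4 μg antibody and Protein A magnetic beads. qPCR was run in triplicate with 7 MYT1 primer sets (−1680 to 866 around TSS). Fold-enrichment = IgG-subtracted %Input ÷ that of reference gene PCLB4. Data are mean ± SD of three biological replicates.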

[3] = test system: Oct4, Nanog, HoxA4 and HoxA11 promoters, mouse ES cells; experiment: ChIP of H3K27me3 in mouse ES cells expressing Flag-PHF1; type: cell-based; conditions: stably expressing Flag-PHF1 vs empty vector; H3K27me3 to total H3; two experiments
How it was run: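 Mouse ES cells (ww6), grown on fibroblasts or with recombinant LIF, transduced with virus carrying pRTF vector (empty or Flag-PHF1); Flag-PHF1 clones selected. ChIP on 500 μg cross-linked chromatin with anti-H3 or anti-H3K27me3; qPCR with primers near the transcription start site. H3K27me3 expressed as ratio to total H3 to correct for nucleosome density; two separate ChIP experiments.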

times weaker binding than H3K36me3 (trimethylated at other lysine residues) (PHF1 Tudor (WT); relative to H3K36me3, ITC or NMR (Fig. 3a)): ~8 times
Molecule: C[C@H](N)C(=O)N[C@@H](CCCNC(=N)N)C(=O)N[C@H](C(=O)N[C@@H](CCCC[N+](C)(C)C)C(=O)N[C@@H](CCC(N)=O)C(=O)N[C@H](C(=O)N[C@@H](C)C(=O)N[C@@H](CCCNC(=N)N)C(=O)N[C@@H](CCCCN)C(=O)N[C@@H](CO)C(=O)N[C@H](C(=O)NCC(=O)O)[C@@H](C)O)[C@@H](C)O)[C@@H](C)O [H3K4me3]
NMR chemical shift / resonance perturbations in PHF1 Tudor (PHF1 Tudor (WT)): slightly different patterns of chemical shift changes

effect of Y47A substitution on binding to H3K36me3 (PHF1 Tudor Y47A): disrupted binding | effect of W41A substitution on binding to H3K36me3 (PHF1 Tudor W41A): disrupted binding | NMR chemical shift / resonance perturbations in PHF1 Tudor (PHF1 Tudor (WT)): large chemical shift perturbations
Molecule: CC(C)[C@H](NC(=O)CNC(=O)CNC(=O)[C@@H](NC(=O)[C@H](C)N)[C@@H](C)O)C(=O)N[C@@H](CCCC[N+](C)(C)C)C(=O)N[C@@H](CCCCN)C(=O)N1CCC[C@H]1C(=O)N[C@@H](Cc1c[nH]cn1)C(=O)N[C@@H](CCCNC(=N)N)C(=O)O [H3K36me3] (H-ATGGV[Lys(Me3)]KPHR-OH; N-terminus and C-terminus assumed)
association of PHF1 Tudor in pull-down (GST-fusion PHF1 Tudor): associated most strongly

Molecule: O=C(c1cc(Cc2n[nH]c(=O)c3ccccc23)ccc1F)N1CCN(C(=O)C2CC2)CC1 [AZD2281]
accumulation of XRCC1 at single stranded breaks (XRCC1): loss of accumulation | poly (ADP-ribose) PAR polymer [1]: decrease in poly (ADP-ribose) PAR polymer

B1: wild type PHF1: full length hPHF1 expressed in HEK293T (HA-tag) or K562 cells (Flag) (protein, UniProt O43189 1-567, looked up)
chain: MAQPPRLSRSGASSLWDPASPAPTSGPRPRLWEGQDVLARWTDGLLYLGTIKKVDSAREVCLVQFEDDSQFLVLWKDISPAALPGEELLCCVCRSETVVPGNRLVSCEKCRHAYHQDCHVPRAPAPGEGEGTSWVCRQCVFAIATKRGGALKKGPYARAMLGMKLSLPYGLKGLDWDAGHLSNRQQSYCYCGGPGEWNLKMLQCRSCLQWFHEACTQCLSKPLLYGDRFYEFECCVCRGGPEKVRRLQLRWVDVAHLVLYHLSVCCKKKYFDFDREILPFTSENWDSLLLGELSDTPKGERSSRLLSALNSHKDRFISGREIKKRKCLFGLHARMPPPVEPPTGDGALTSFPSGQGPGGGVSRPLGKRRRPEPEPLRRRQKGKVEELGPPSAVRNQPEPQEQRERAHLQRALQASVSPPSPSPNQSYQGSSGYNFRPTDARCLPSSPIRMFASFHPSASTAGTSGDSGPPDRSPLELHIGFPTDIPKSAPHSMTASSSSVSSPSPGLPRRSAPPSPLCRSLSPGTGGGVRGGVGYLSRGDPVRVLARRVRPDGSVQYLVEWGGGGIF
modifications: full-length HA or Flag tag
global level of H3K27me3 (HEK293T cells): decrease in the global level of H3K27me3 | H3K27me3 levels at MYT1 [2]: substantially reduced

B2: W41A: PHF1 mutant impaired in H3K36me3 binding; HA-tagged, GFP-fusion or in Flag-PHF1-PRC2 complex according to the test (protein, UniProt O43189 1-567, looked up, variant W41A)
PHD finger protein 1: MAQPPRLSRSGASSLWDPASPAPTSGPRPRLWEGQDVLARATDGLLYLGTIKKVDSAREVCLVQFEDDSQFLVLWKDISPAALPGEELLCCVCRSETVVPGNRLVSCEKCRHAYHQDCHVPRAPAPGEGEGTSWVCRQCVFAIATKRGGALKKGPYARAMLGMKLSLPYGLKGLDWDAGHLSNRQQSYCYCGGPGEWNLKMLQCRSCLQWFHEACTQCLSKPLLYGDRFYEFECCVCRGGPEKVRRLQLRWVDVAHLVLYHLSVCCKKKYFDFDREILPFTSENWDSLLLGELSDTPKGERSSRLLSALNSHKDRFISGREIKKRKCLFGLHARMPPPVEPPTGDGALTSFPSGQGPGGGVSRPLGKRRRPEPEPLRRRQKGKVEELGPPSAVRNQPEPQEQRERAHLQRALQASVSPPSPSPNQSYQGSSGYNFRPTDARCLPSSPIRMFASFHPSASTAGTSGDSGPPDRSPLELHIGFPTDIPKSAPHSMTASSSSVSSPSPGLPRRSAPPSPLCRSLSPGTGGGVRGGVGYLSRGDPVRVLARRVRPDGSVQYLVEWGGGGIF
modifications: HA, GFP or Flag tag
global level of H3K27me3 (HEK293T cells): no effect on the H3K27me3 level

B3: Y47A: PHF1 mutant impaired in H3K36me3 binding; HA-tagged, GFP-fusion or in Flag-PHF1-PRC2 complex according to the test (protein, UniProt O43189 1-567, looked up, variant Y47A)
PHD finger protein 1: MAQPPRLSRSGASSLWDPASPAPTSGPRPRLWEGQDVLARWTDGLLALGTIKKVDSAREVCLVQFEDDSQFLVLWKDISPAALPGEELLCCVCRSETVVPGNRLVSCEKCRHAYHQDCHVPRAPAPGEGEGTSWVCRQCVFAIATKRGGALKKGPYARAMLGMKLSLPYGLKGLDWDAGHLSNRQQSYCYCGGPGEWNLKMLQCRSCLQWFHEACTQCLSKPLLYGDRFYEFECCVCRGGPEKVRRLQLRWVDVAHLVLYHLSVCCKKKYFDFDREILPFTSENWDSLLLGELSDTPKGERSSRLLSALNSHKDRFISGREIKKRKCLFGLHARMPPPVEPPTGDGALTSFPSGQGPGGGVSRPLGKRRRPEPEPLRRRQKGKVEELGPPSAVRNQPEPQEQRERAHLQRALQASVSPPSPSPNQSYQGSSGYNFRPTDARCLPSSPIRMFASFHPSASTAGTSGDSGPPDRSPLELHIGFPTDIPKSAPHSMTASSSSVSSPSPGLPRRSAPPSPLCRSLSPGTGGGVRGGVGYLSRGDPVRVLARRVRPDGSVQYLVEWGGGGIF
modifications: HA, GFP or Flag tag
global level of H3K27me3 (HEK293T cells): no effect on the H3K27me3 level

B4: Flag-PHF1: Flag-tagged PHF1 stably expressed in mouse ES cells (protein, UniProt Q9Z1B8 1-559, looked up)
PHD finger protein 1: MAQLPRLSRLGAPSLWDPASPAPTSGPRPRLWEGQDVLARWTDGLLYLGTIKKVDSAREVCLVQFEDDSQFLVLWKDISPAALPGEELLCCVCRSETVVPGNRLVSCEKCRHAYHQDCHVPRAPAPGEGEGASWVCRQCVFAIATKRGGALKKGPYARAMLGMKLSLPYGLKGLDWDAGHLSNRQQSYCYCGGPGEWNLKMLQCRSCLQWFHEACTQCLSKPLLYGDRFYEFECCVCRGGPEKVRRLQLRWVDVAHLVLYHLSVCCKKKYFDFDREILPFTSENWDSLLLGELSDTPKGERSSQLLSALNSHKDRFISGREIKKRKCLFGLHARTPPPVELLTGDGAPTSFPSGQGPGGGVSRPLGKRWRSEPEPLRRRQKGKVEELGPPTAAHSRHGSREQRALQASVSPPPPSPNQSYEGSSGYNFRPTDARCLPSSPIRMFASFHPSASTAGTSGDSEPPDRSPLGLHIGFPTDTPKSSPHSVTASSSSVPALTPGFSRHSPPSPLCRSLSPGTGGGVRGGVSYLSRGDPVRVLARRVRPDGSVQYLVEWGGGGIF
modifications: Flag tag
H3K27me3 level at HoxA4 and HoxA11 [3]: comparable H3K27me3 level | H3K27me3 signal at Oct4 and Nanog [3]: reproducible decrease of the H3K27me3 signal

From PMC3603146 (Nature structural & molecular biology, 2012)
